Assay results as given in ChEMBL document CHEMBL4732095, “Novel naphthylamide derivatives as dual-target antifungal inhibitors: Design, synthesis and biological evaluation” (Eur J Med Chem, 2021).
Calls of active or inactive are those of the source. The rule behind the calls is not given here.

What was measured:
[1] = Renal toxicity in mouse infected with Candida albicans SC5314 assessed as effect on blood urea nitrogen level administered via abdomen for 7 days (reference value: 6.8 +/-0.4 mmol/L); details: in vivo, ip, 168 h, time 7 day
Candida albicans [2] = assay: Antifungal activity against fluconazole-resistant Candida albicans CaR assessed as inhibition of microbial growth by NCCLS protocol based method; format: functional
Candida albicans [3] = assay: Antifungal activity against Candida albicans ATCC SC5314 assessed as reduction in cell division at 10 nM/mL by polarizing microscopy; format: functional, organism-based; details: dose 10.0 nmol/ml
In short: (§1)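 C. albicans ATCC SC5314 observed by polarizing microscopy over treatment time. Untreated, fluconazole- and naftifine-treated control groups were included. Cell density, dividing cells and cell fracture were assessed, with cell counts taken per field.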

Candida albicans SC5314 [4] = assay: Inhibition of SE/CYP51 in Candida albicans ATCC SC5314 assessed as ergosterol level at […] ug/ml incubated for 48 hrs by LC/MS analysis (reference value: 95.1 %); parameters: scale not given: the % may be the effect or the level left; details: dose 0.125 µg/ml
[5] = Toxicity in mouse infected with Candida albicans SC5314 assessed as change in lung morphology administered via abdomen for 7 days by H and E staining based histological analysis; details: in vivo, ip, 168 h, time 7 day
In short: (§2)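 Mice infected with C. albicans SC5314 by subcutaneous abdominal injection, then randomized into saline, and two compound-treated groups. Treatment given by abdominal injection for 7 days, with body weight monitored. Heart, liver, spleen, lung, kidney and infected abdominal tissue harvested for H&E histology.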

[6] = Stability in human plasma assessed as compound remaining incubated for 120 mins; format: ADME, cell-free; details: read-out: Stabilty
In short: (§3)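 Compound incubated in human plasma. Percent remaining measured at 60 and 120 min.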

[7] = Inhibition of Candida albicans ATCC SC5314 SE incubated for 30 mins by spectrophotometric method
In short: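 Enzymes (SE, CYP51) extracted from C. albicans SC5314 using kits. 50 µg enzyme incubated with varying compound concentrations for 30 min at 37 °C in Tris pH 7.4, KCl, MgCl2, 2 mM NADPH, with squalene or eburicol as substrate. Reaction stopped with acetonitrile and centrifuged. Eburicol consumption (CYP51) read by HPLC. Squalene, after sulfuric acid/formaldehyde derivatization, read at 400 nm (SE). IC50 reported.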

Candida albicans SC5314 [8] = assay: Inhibition of SE/CYP51 in Candida albicans ATCC SC5314 assessed as squalene level at 0.5 ug/ml incubated for 48 hrs by LC/MS analysis; parameters: scale not given: the % may be the effect or the level left; details: dose 0.5 µg/ml
In short: (§4)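 C. albicans SC5314 cells exposed to compound at 0.125, 0.5 or 4 μg/mL for 48 h, alongside untreated, fluconazole and naftifine controls. Sterols (ergosterol, squalene, lanosterol, eburicol, unknown) analysed by LC-MS. Each component expressed as percentage of total sterols from peak area ratios.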

Pichia kudriavzevii = assay: Antifungal activity against Candida krusei ATCC 6258 assessed as inhibition of microbial growth by NCCLS protocol based method; format: functional
In short: (§5)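 Broth MIC50 determined following NCCLS guidelines in Sabouraud medium, with fungal suspension in 24-well format. Compound tested at 0.0625, 0.125, 0.5, 1, 2, 4, 8 and 16 μg/mL. Plates cultured statically at 35 °C. MIC50 is the lowest concentration giving 50% growth inhibition. Naftifine and fluconazole served as positive controls.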

Candida albicans SC5314 [9] = assay: Inhibition of SE/CYP51 in Candida albicans ATCC SC5314 assessed as eburicol level at 0.5 ug/ml incubated for 48 hrs by LC/MS analysis (reference value: 1.4 %); parameters: scale not given: the % may be the effect or the level left; details: dose 0.5 µg/ml; in short: as §4
Candida albicans [10] = assay: Antifungal activity against fluconazole-resistant Candida albicans 632 assessed as inhibition of microbial growth by NCCLS protocol based method; format: functional
[11] = Toxicity in mouse infected with Candida albicans SC5314 assessed as change in spleen morphology administered via abdomen for 7 days by H and E staining based histological analysis; details: in vivo, ip, 168 h, time 7 day; in short: as §2
Candida albicans [12] = assay: Antifungal activity against fluconazole-resistant Candida albicans 901 assessed as inhibition of microbial growth by NCCLS protocol based method; format: functional
Nakaseomyces glabratus = assay: Antifungal activity against Candida glabrata ATCC 0001 assessed as inhibition of microbial growth by NCCLS protocol based method; format: functional; in short: as §5
Candida albicans [13] = assay: Antifungal activity against fluconazole-resistant Candida albicans 904 assessed as inhibition of microbial growth by NCCLS protocol based method; format: functional
[14] = Stability in human plasma assessed as compound remaining incubated for 60 mins; format: ADME, cell-free; details: read-out: Stabilty; in short: as §3
Candida albicans SC5314 [15] = assay: Inhibition of SE/CYP51 in Candida albicans ATCC SC5314 assessed as squalene level at 4 ug/ml incubated for 48 hrs by LC/MS analysis; parameters: scale not given: the % may be the effect or the level left; details: dose 4.0 µg/ml; in short: as §4
Aspergillus fumigatus = assay: Antifungal activity against Aspergillus fumigatus KM8001 assessed as inhibition of microbial growth by NCCLS protocol based method; format: functional; in short: as §5
[16] = Toxicity in mouse infected with Candida albicans SC5314 assessed as change in heart morphology administered via abdomen for 7 days by H and E staining based histological analysis; details: in vivo, ip, 168 h, time 7 day; in short: as §2
Candida albicans SC5314 [17] = assay: Inhibition of SE/CYP51 in Candida albicans ATCC SC5314 assessed as ergosterol level at 0.5 ug/ml incubated for 48 hrs by LC/MS analysis (reference value: 95.1 %); parameters: scale not given: the % may be the effect or the level left; details: dose 0.5 µg/ml; in short: as §4
Candida albicans [18] = assay: Antifungal activity against fluconazole-resistant Candida albicans 17# assessed as inhibition of microbial growth by NCCLS protocol based method; format: functional
Candida albicans SC5314 [19] = assay: Inhibition of SE/CYP51 in Candida albicans ATCC SC5314 assessed as lanosterol level at 0.5 ug/ml incubated for 48 hrs by LC/MS analysis; parameters: scale not given: the % may be the effect or the level left; details: dose 0.5 µg/ml; in short: as §4
Candida albicans SC5314 [20] = assay: Inhibition of SE/CYP51 in Candida albicans ATCC SC5314 assessed as ergosterol level at 4 ug/ml incubated for 48 hrs by LC/MS analysis (reference value: 95.1 %); parameters: scale not given: the % may be the effect or the level left; details: dose 4.0 µg/ml; in short: as §4
[21] = Hepatotoxicity in mouse infected with Candida albicans SC5314 assessed as effect on aspartate aminotransferase level in plasma administered via abdomen for 7 days (reference value: 104.7 +/- 5.2 IU/L); format: toxicity; details: ip, 168 h, time 7 day
Candida albicans [22] = assay: In vivo antifungal activity against Candida albicans SC5314 infected in mouse assessed as uniform cell distribution injected via abdomen for 7 days by H and E staining based histological analysis; format: functional, organism-based; details: time 7.0 day; in short: as §2
Candida albicans SC5314 [23] = assay: Inhibition of SE/CYP51 in Candida albicans ATCC SC5314 assessed as unknown sterol level at […] ug/ml incubated for 48 hrs by LC/MS analysis (reference value: 3.5 %); parameters: scale not given: the % may be the effect or the level left; details: dose 0.125 µg/ml
Candida albicans [24] = assay: Antifungal activity against Candida albicans ATCC SC5314 assessed as induction of cell fracture at 10 nM/mL by polarizing microscopy; format: functional, organism-based; details: dose 10.0 nmol/ml; in short: as §1
Candida albicans SC5314 [25] = assay: Inhibition of SE/CYP51 in Candida albicans ATCC SC5314 assessed as unknown sterol level at 0.5 ug/ml incubated for 48 hrs by LC/MS analysis (reference value: 3.5 %); parameters: scale not given: the % may be the effect or the level left; details: dose 0.5 µg/ml; in short: as §4
Candida albicans [26] = assay: In vivo antifungal activity against Candida albicans infected in mouse assessed as disappearance of cell nuclear aggregation injected via abdomen for 7 days by H and E staining based histological analysis; format: functional, organism-based; details: SC5314, time 7.0 day; in short: as §2
[27] = target: Lanosterol 14-alpha demethylase (Candida albicans (strain SC5314 / ATCC MYA-2876) (Yeast), UniProt P10613); assay: Inhibition of Candida albicans ATCC SC5314 CYP51 incubated for 30 mins by HPLC method
Lanosterol 14-alpha demethylase, sequence (P10613 whole entry): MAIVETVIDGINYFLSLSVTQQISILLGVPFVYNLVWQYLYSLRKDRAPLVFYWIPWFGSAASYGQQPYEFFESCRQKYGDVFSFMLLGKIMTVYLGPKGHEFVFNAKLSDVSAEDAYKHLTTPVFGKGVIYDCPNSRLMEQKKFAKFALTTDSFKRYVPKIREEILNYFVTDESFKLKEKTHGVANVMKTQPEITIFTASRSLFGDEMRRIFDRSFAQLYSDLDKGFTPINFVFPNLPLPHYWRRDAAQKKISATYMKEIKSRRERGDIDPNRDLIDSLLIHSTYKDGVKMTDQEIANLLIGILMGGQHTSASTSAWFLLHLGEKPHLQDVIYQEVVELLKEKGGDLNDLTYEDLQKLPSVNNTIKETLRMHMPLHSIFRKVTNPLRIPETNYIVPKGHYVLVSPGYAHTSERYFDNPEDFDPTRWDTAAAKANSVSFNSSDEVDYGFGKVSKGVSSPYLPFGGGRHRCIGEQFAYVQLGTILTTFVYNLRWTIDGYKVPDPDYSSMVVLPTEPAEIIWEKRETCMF

Compound | Activity [1] [mmol/L] | MIC50 (Candida albicans [2]) [µg/mL] | Activity (Candida albicans [3]) | Activity (Candida albicans SC5314 [4]) [%] | Activity [5] | remaining at 2 h [6] [%] | IC50 [7] [nM] | Activity (Candida albicans SC5314 [8]) [%] | MIC50 (Pichia kudriavzevii) [µg/mL] | Activity (Candida albicans SC5314 [9]) [%] | MIC50 (Candida albicans [10]) [µg/mL] | Activity [11] | MIC50 (Candida albicans [12]) [µg/mL] | MIC50 (Nakaseomyces glabratus) [µg/mL] | MIC50 (Candida albicans [13]) [µg/mL] | remaining at 1 h [14] [%] | Activity (Candida albicans SC5314 [15]) [%] | MIC50 (Aspergillus fumigatus) [µg/mL] | Activity [16] | Activity (Candida albicans SC5314 [17]) [%] | other results
CC(NC(=O)c1cccc2ccccc12)C(=O)NC(Cn1ccnc1)C(=O)c1ccccc1 (stereo not given) | 6.4 | 4 | Active | 66.4 | Non-Toxic | 92.1 | 961 | 21.6 | 0.25 | 34 | 8 | Non-Toxic | 4 | 0.25 | 4 | 96.3 | 27.9 | 4 | Non-Toxic | 29.9 | MIC50 (Candida albicans [18]): 2 µg/mL; Activity (Candida albicans SC5314 [19]): 8.7%; Activity (Candida albicans SC5314 [20]): 10.8%; Activity [21]: 112.3 IU/L; Activity (Candida albicans [22]): Active; Activity (Candida albicans SC5314 [23]): 5.4%; Activity (Candida albicans [24]): Active; Activity (Candida albicans SC5314 [25]): 5.8%; Activity (Candida albicans [26]): Active; IC50 [27]: 537 nM
O=C(NC(Cn1ccnc1)C(=O)NCc1ccncc1)c1ccc2ccccc2c1 (stereo not given) | 7.3 | 8 | Active | 68.4 | Non-Toxic | 91.6 | 685 | 14.5 | 0.25 | 37.9 | 8 | Non-Toxic | 4 | 0.125 | > 16 | 94.5 | 20.5 | 4 | Non-Toxic | 35.6 | MIC50 (Candida albicans [18]): 4 µg/mL; Activity (Candida albicans SC5314 [19]): 7.2%; Activity (Candida albicans SC5314 [20]): 13.2%; Activity [21]: 108.6 IU/L; Activity (Candida albicans [22]): Active; Activity (Candida albicans SC5314 [23]): 5%; Activity (Candida albicans [24]): Active; Activity (Candida albicans SC5314 [25]): 4.8%; Activity (Candida albicans [26]): Active; IC50 [27]: 1150 nM
